Laboratory results as given in ChEMBL document CHEMBL1126163, “Decreased histamine release by luteinizing hormone-releasing hormone antagonists obtained upon translocation of the cationic amino acid from position 8 to position 7” (1992).
≈ marks a conversion by molar mass, not a printed value. Where a SMILES comes first, the peptide text is derived from it. [ ]: non-standard residue; d: D form. The star is where a group is joined. dPhe(4-Cl) = N[C@H](Cc1ccc(Cl)cc1)C(=O)O; d2Nal = N[C@H](Cc1ccc2ccccc2c1)C(=O)O; Lys(iPr) = CC(C)NCCCC[C@H](N)C(=O)O; d3Pal = N[C@H](Cc1cccnc1)C(=O)O; Nicotinoyl = O=C(c1cccnc1)*

Columns and labels:
[1] = species: Rattus norvegicus; test: In vitro histamine release from isolated rat mast cells.; assay type: functional; details: read-out: ED50 (the source's name)
In short: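 Histamine release from rat mast cells in vitro, run in duplicate with mast cells from three different rats. LHRH and Nal-Arg standards were included with each set of analogues. The read-out was the ED50 in μg/mL, reported as mean ± SEM.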

[2] = species: Rattus norvegicus; test: Compound was evaluated for its ovulating activity in anti-ovulatory assay (AOA) by using 10 rats at the dose of 2 microgram; assay type: functional
In short: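 Standard antiovulatory assay in 4-day cycling female rats, 10 rats per dose group. Each analogue was given at the stated dose in μg per rat, and the read-out was the number of rats ovulating out of 10.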

Which EC50 [1] does the source give for `CC(=O)N[C@H](Cc1ccc2ccccc2c1)C(=O)N[C@H](Cc1ccc(Cl)cc1)C(=O)N[C@H](Cc1cccnc1)C(=O)N[C@@H](CO)C(=O)N[C@@H](CCCCNC(=O)c1cccnc1)C(=O)N[C@H](CCCCNC(=O)c1cccnc1)C(=O)N[C@@H](CC(C)C)C(=O)N[C@@H](CCCCNC(C)C)C(=O)N1CCC[C@H]1C(=O)N[C@H](C)C(N)=O` [Antide] (Ac-[d2Nal][dPhe(4-Cl)][d3Pal]SK(Nicotinoyl)[dK](Nicotinoyl)L[Lys(iPr)]P[dA]-NH2) here?
Its EC50 is over 300 µg/mL.

Which AOA [2] does the source give for `CC(=O)N[C@H](Cc1ccc2ccccc2c1)C(=O)N[C@H](Cc1ccc(Cl)cc1)C(=O)N[C@H](Cc1cccnc1)C(=O)N[C@@H](CO)C(=O)N[C@@H](CCCCNC(=O)c1ccccn1)C(=O)N[C@H](CCCCNC(=O)c1ccccn1)C(=O)N[C@@H](CCCCNC(C)C)C(=O)N[C@@H](CCCCNC(=O)c1cccnc1)C(=O)N1CCC[C@H]1C(=O)N[C@H](C)C(N)=O` here?
Its AOA is 8.

What about the EC50 [1] of the same compound?
Its EC50 is 70 µg/mL (≈ 40.9 µM).

`CC(=O)N[C@H](Cc1ccc2ccccc2c1)C(=O)N[C@H](Cc1ccc(Cl)cc1)C(=O)N[C@H](Cc1c[nH]c2ccccc12)C(=O)N[C@@H](CO)C(=O)N[C@@H](Cc1ccc(O)cc1)C(=O)N[C@H](CCCN=C(N)N)C(=O)N[C@@H](CCCN=C(N)N)C(=O)N[C@@H](CC(C)C)C(=O)N1CCC[C@H]1C(=O)N[C@H](C)C(N)=O` was tested. Which AOA [2] did it give?
Its AOA is 10.

What about the EC50 [1] of the same compound?
The EC50 was 2.4 µg/mL (≈ 1.63 µM).

How did the EC50 [1] turn out when `CC(=O)N[C@H](Cc1ccc2ccccc2c1)C(=O)N[C@H](Cc1ccc(Cl)cc1)C(=O)N[C@H](Cc1c[nH]c2ccccc12)C(=O)N[C@@H](CO)C(=O)N[C@@H](Cc1ccc(O)cc1)C(=O)N[C@H](CCCN=C(N)N)C(=O)N[C@@H](CC(C)C)C(=O)N[C@@H](CCCN=C(N)N)C(=O)N1CCC[C@H]1C(=O)N[C@H](C)C(N)=O` (Ac-[d2Nal][dPhe(4-Cl)][dW]SY[dR]LRP[dA]-NH2) was run?
The EC50 was 0.1 µg/mL (≈ 0.0681 µM).
